# Experimental data gathered from unrelated publications.
# Compare with care: the assays were run in different laboratories.
# Target: Serine/threonine-protein kinase Nek10 (NEK10, Homo sapiens, UniProt Q6ZWH5)
# One construct used (Q6ZWH5 1-1172): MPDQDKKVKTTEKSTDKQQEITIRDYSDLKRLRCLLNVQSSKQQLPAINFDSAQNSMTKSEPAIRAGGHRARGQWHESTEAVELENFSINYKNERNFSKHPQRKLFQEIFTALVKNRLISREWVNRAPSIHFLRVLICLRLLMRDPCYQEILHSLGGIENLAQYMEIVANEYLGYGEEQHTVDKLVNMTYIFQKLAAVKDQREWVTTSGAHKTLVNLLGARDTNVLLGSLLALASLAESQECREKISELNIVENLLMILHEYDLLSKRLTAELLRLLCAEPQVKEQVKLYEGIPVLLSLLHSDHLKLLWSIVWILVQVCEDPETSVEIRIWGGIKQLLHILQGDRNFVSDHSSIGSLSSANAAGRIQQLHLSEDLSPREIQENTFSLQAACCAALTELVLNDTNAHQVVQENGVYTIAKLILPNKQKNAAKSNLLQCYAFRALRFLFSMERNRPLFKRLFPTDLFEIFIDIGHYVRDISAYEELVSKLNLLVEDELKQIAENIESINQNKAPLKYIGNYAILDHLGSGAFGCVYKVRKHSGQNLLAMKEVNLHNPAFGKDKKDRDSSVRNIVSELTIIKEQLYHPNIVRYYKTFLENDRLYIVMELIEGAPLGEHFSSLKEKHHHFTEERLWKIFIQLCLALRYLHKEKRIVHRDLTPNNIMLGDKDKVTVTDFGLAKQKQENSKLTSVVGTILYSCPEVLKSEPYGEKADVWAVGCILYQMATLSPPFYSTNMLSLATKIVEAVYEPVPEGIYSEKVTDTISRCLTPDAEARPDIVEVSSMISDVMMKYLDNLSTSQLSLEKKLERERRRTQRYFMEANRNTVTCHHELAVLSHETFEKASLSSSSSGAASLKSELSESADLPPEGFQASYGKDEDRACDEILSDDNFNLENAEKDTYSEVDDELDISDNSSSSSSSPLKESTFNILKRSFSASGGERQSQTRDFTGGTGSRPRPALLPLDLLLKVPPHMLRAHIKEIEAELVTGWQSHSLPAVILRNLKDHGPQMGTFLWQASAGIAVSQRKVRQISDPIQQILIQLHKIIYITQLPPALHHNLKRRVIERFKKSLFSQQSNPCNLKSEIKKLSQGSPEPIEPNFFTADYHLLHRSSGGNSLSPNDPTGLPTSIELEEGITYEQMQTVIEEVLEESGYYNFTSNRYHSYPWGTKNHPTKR
Structure (SMILES),read-out,technique,tested at,remaining binding [%]
CN(C)c1ncnc(-c2ccc3nc(Nc4cc(CN5CCN(C(=O)CC(F)(F)F)CC5)ccn4)[nH]c3c2)c1Cl,cell-free assay,competition with immobilised ligand,1 µM,72
CN(C)c1nccc(-c2cnn3ncccc23)n1,binding,,1 µM,100
Cc1cnc(Nc2ccc(C(=O)N3CCC(N4CCCC4)CC3)cc2)nc1-c1cc2ccccc2s1,binding,competition with immobilised ligand,1 µM,71
CN(CCCC(F)(F)F)c1nccc(-c2cnn3ncccc23)n1,binding,,1 µM,90
Nc1c(C(=O)NCc2ccc(C(=O)NCCCC3CCCCC3)cc2)cnn1-c1ccccc1,cell-free assay,competition with immobilised ligand,0.1 µM,100
CC1CCCN1c1nccc(-c2cnn3ncccc23)n1 (centres unmarked),binding,,1 µM,100
C[C@@H](c1ccc(-n2cnc3c(N)ncnc32)cc1)N1CCc2nn(C)c(Cc3ccccc3)c2C1=O,binding,competition with immobilised ligand,0.1 µM,80
COc1ncc2cc3ccccc3nc2c1C#N,cell-free assay,competition with immobilised ligand,5 µM,98
COc1cnc(Nc2cccc(S(N)(=O)=O)c2)nc1N1CCN(c2ccccc2)CC1,binding,competition with immobilised ligand,1 µM,69
O=C(c1ccc(Nc2ncc(Cl)c(-c3cc4ccccc4s3)n2)cc1)N1CCC(N2CCCC2)CC1,binding,competition with immobilised ligand,1 µM,74
O=C(NCC1CCOCC1)c1n[nH]cc1NC(=O)c1c(F)cccc1F,binding,competition with immobilised ligand,1 µM,72
CS(=O)(=O)N1CCCC(NC(=O)[C@H](CCC2CCCCC2)NC(=O)c2ccc(CNC(=O)c3cnc4ccccn34)cc2)C1 (some centres unmarked),cell-free assay,competition with immobilised ligand,0.1 µM,100
c1cnn2ncc(-c3ccnc(N4CCC45COC5)n3)c2c1,binding,,1 µM,98
C[C@@H](c1cccc(C#N)c1)n1cc(Cl)cc(C(N)=O)c1=N,cell-free assay,competition with immobilised ligand,1 µM,91
O=C(NCCCN1CCOCC1)c1ccc(Nc2nccc(-c3cc4ccccc4s3)n2)cc1,binding,competition with immobilised ligand,1 µM,59
FC(F)(F)Oc1cccc(-c2cnc3ccc(-c4ccncc4)nn23)c1,cell-free assay,competition with immobilised ligand,5 µM,28
COc1cccc(CNC(=O)c2nc3scc(COCc4ccc(C(=O)O)cc4)c3c(=O)[nH]2)c1,cell-free assay,competition with immobilised ligand,1 µM,61.7
